# Test results as given in ChEMBL document CHEMBL2321734, “Novel antiviral activity of l-dideoxy bicyclic nucleoside analogues versus vaccinia and measles viruses in vitro” (J Med Chem, 2013).
# Activity calls are given as the source filed them. The rule behind the calls is not given here.
# Test system: Vaccinia virus
# Experiment: Antiviral activity against Vaccinia virus WR infected in african green monkey BSC1 cells after 4 days by plaque reduction assay
# Type: functional, organism-based
# Details: Orthopoxvirus vaccinia, BSC-1, 96 h
row,SMILES,IC50 [nM]
1,CCCCCCCCCCCCCOCc1cc2cn([C@@H]3CC[C@H](CO)O3)c(=O)nc2o1,3400
2,CCOCCCCCCCCCc1cc2cn([C@@H]3CC[C@H](CO)O3)c(=O)nc2o1,12900
3,CCCCOCCCCCCCCCc1cc2cn([C@@H]3CC[C@H](CO)O3)c(=O)nc2o1,1800
4,CCCCCCCCCCOCCCCc1cc2cn([C@@H]3CC[C@H](CO)O3)c(=O)nc2o1,2200
5,CCCCCCOCCCCCCCCc1cc2cn([C@@H]3CC[C@H](CO)O3)c(=O)nc2o1,1700
6,CCCOCCCCCCCCCc1cc2cn([C@@H]3CC[C@H](CO)O3)c(=O)nc2o1,1900
7,CCCCCOCCCCCCCCCc1cc2cn([C@@H]3CC[C@H](CO)O3)c(=O)nc2o1,190
8,CCCCCCOCCCCCCCCCc1cc2cn([C@@H]3CC[C@H](CO)O3)c(=O)nc2o1,190
9,Nc1ccn(C[C@@H](CO)OCP(=O)(O)O)c(=O)n1 [CIDOFOVIR],11500

# Test system: Measles morbillivirus
# Experiment: Antiviral activity against Measles virus Edmonston infected in simian B95a cells assessed as virus-induced cytopathogenicity incubated for 30 mins prior to inoculation measured after 3 days by phase contrast microscopy
# Type: functional
# Details: not given
# In short: (§1)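 Cells grown to 80% confluence in 96-well plates and pretreated 30 min with drug-containing medium. Infection was 100 pfu (HSV-1/2, adenovirus 5) or 100 sfu (measles) per well, then 3 days in DMEM without FBS or antibiotics with drug at 1–100 µM. CPE was scored by phase contrast against virus-only controls. TCID50 is the 50% CPE reduction, averaged over 3 experiments by Reed–Muench.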
row,SMILES,TCID50 [µM]
1,CCCCCOCCCCCCCCCc1cc2cn([C@@H]3CC[C@H](CO)O3)c(=O)nc2o1,>50

# Test system: Human alphaherpesvirus 1
# Experiment: Antiviral activity against HSV 1 NCPV 17+ infected in african green monkey BSC-1 cells assessed as virus-induced cytopathogenicity incubated for 30 mins prior to inoculation measured after 3 days by phase contrast microscopy
# Type: functional
# Details: not given
# In short: as §1
row,SMILES,TCID50 [µM]
1,CCCCCOCCCCCCCCCc1cc2cn([C@@H]3CC[C@H](CO)O3)c(=O)nc2o1,>50

# Test system: BSC-1
# Experiment: Cytotoxicity against african green monkey BSC1 cells infected with Vaccinia virus-WR luciferase reporter virus v3 assessed as visible cytotoxic effect at 10 uM incubated for 30 mins prior to inoculation measured after 2 hrs by phase contrast microscopic analysis
# Type: cell-based
# Details: chlorocebus aethiops, bsc-1, 2 h
row,SMILES,Activity
1,CCCCCCCCCCCCc1cc2cn([C@@H]3CC[C@H](CO)O3)c(=O)nc2o1,Non-toxic
2,CCCCCCCCCCCCCOCc1cc2cn([C@@H]3CC[C@H](CO)O3)c(=O)nc2o1,Non-toxic
3,CCOCCCCCCCCCc1cc2cn([C@@H]3CC[C@H](CO)O3)c(=O)nc2o1,Non-toxic
4,CC(C)(C)OCCCCCCCCCc1cc2cn([C@@H]3CC[C@H](CO)O3)c(=O)nc2o1,Non-toxic
5,CCCCCCc1cc2cn([C@@H]3CC[C@H](CO)O3)c(=O)nc2o1,Non-toxic
6,CCCCOCCCCCCCCCc1cc2cn([C@@H]3CC[C@H](CO)O3)c(=O)nc2o1,Non-toxic
7,CCCCCCCCCCOCCCCc1cc2cn([C@@H]3CC[C@H](CO)O3)c(=O)nc2o1,Non-toxic
8,CCCCCCOCCCCCCCCc1cc2cn([C@@H]3CC[C@H](CO)O3)c(=O)nc2o1,Non-toxic
9,CCCOCCCCCCCCCc1cc2cn([C@@H]3CC[C@H](CO)O3)c(=O)nc2o1,Non-toxic
10,CCCCCOCCCCCCCCCc1cc2cn([C@@H]3CC[C@H](CO)O3)c(=O)nc2o1,Non-toxic
11,CCCCCCOCCCCCCCCCc1cc2cn([C@@H]3CC[C@H](CO)O3)c(=O)nc2o1,Non-toxic

# Test system: Human alphaherpesvirus 2
# Experiment: Antiviral activity against HSV 2 NCPV 132349 infected in african green monkey BSC-1 cells assessed as virus-induced cytopathogenicity incubated for 30 mins prior to inoculation measured after 3 days by phase contrast microscopy
# Type: functional
# Details: not given
# In short: as §1
row,SMILES,TCID50 [µM]
1,CCCCCOCCCCCCCCCc1cc2cn([C@@H]3CC[C@H](CO)O3)c(=O)nc2o1,>50

# Test system: Vaccinia virus
# Experiment: Ratio of cidofovir IC50 to compound IC50 for Vaccinia virus WR
# Type: functional, Orthopoxvirus vaccinia
# Details: not given
row,SMILES,Ratio IC50
1,CCCCCOCCCCCCCCCc1cc2cn([C@@H]3CC[C@H](CO)O3)c(=O)nc2o1,60
2,CCCCCCOCCCCCCCCCc1cc2cn([C@@H]3CC[C@H](CO)O3)c(=O)nc2o1,60

# Test system: Measles morbillivirus
# Experiment: Ratio of ribavirin TCID50 to compound TCID50 for wild type Measles virus mWTFb
# Type: functional
# Details: not given
row,SMILES,Ratio
1,CCCCCOCCCCCCCCCc1cc2cn([C@@H]3CC[C@H](CO)O3)c(=O)nc2o1,150

# Test system: not listed separately
# Experiment: Cytotoxicity against african green monkey BSC1 cells assessed as ATP levels […] by CellTitre-Glo Luminescent Cell Viability assay
# Type: cell-based, BSC-1
# Details: chlorocebus aethiops
row,SMILES,CC50 at 96 h [µM]
1,CCOCCCCCCCCCc1cc2cn([C@@H]3CC[C@H](CO)O3)c(=O)nc2o1,79.4
2,CCCCOCCCCCCCCCc1cc2cn([C@@H]3CC[C@H](CO)O3)c(=O)nc2o1,> 100
3,CCCOCCCCCCCCCc1cc2cn([C@@H]3CC[C@H](CO)O3)c(=O)nc2o1,89.1
4,CCCCCOCCCCCCCCCc1cc2cn([C@@H]3CC[C@H](CO)O3)c(=O)nc2o1,> 100
5,CCCCCCOCCCCCCCCCc1cc2cn([C@@H]3CC[C@H](CO)O3)c(=O)nc2o1,74.1
6,Nc1ccn(C[C@@H](CO)OCP(=O)(O)O)c(=O)n1 [CIDOFOVIR],> 100

# Test system: not listed separately
# Experiment: Cytotoxicity against human HFFF cells assessed as cell viability by CellTitre-Glo Luminescent Cell Viability assay
# Type: cell-based
# Details: not given
row,SMILES,CC50 [µM]
1,CCOCCCCCCCCCc1cc2cn([C@@H]3CC[C@H](CO)O3)c(=O)nc2o1,> 100
2,CCCCOCCCCCCCCCc1cc2cn([C@@H]3CC[C@H](CO)O3)c(=O)nc2o1,> 100
3,CCCOCCCCCCCCCc1cc2cn([C@@H]3CC[C@H](CO)O3)c(=O)nc2o1,> 100
4,CCCCCOCCCCCCCCCc1cc2cn([C@@H]3CC[C@H](CO)O3)c(=O)nc2o1,> 100
5,CCCCCCOCCCCCCCCCc1cc2cn([C@@H]3CC[C@H](CO)O3)c(=O)nc2o1,> 100
6,Nc1ccn(C[C@@H](CO)OCP(=O)(O)O)c(=O)n1 [CIDOFOVIR],> 100

# Test system: not listed separately
# Experiment: Selectivity index, ratio of CC50 for african green monkey BSC1 cells to IC50 for Vaccinia virus-WR
# Type: functional, BSC-1
# Details: not given
row,SMILES,Ratio CC50/IC50
1,CCCCCOCCCCCCCCCc1cc2cn([C@@H]3CC[C@H](CO)O3)c(=O)nc2o1,>500

# Test system: Human alphaherpesvirus 2
# Experiment: Antiviral activity against HSV 2 NCPV 132349 infected in human HFFF cells assessed as virus-induced cytopathogenicity incubated for 30 mins prior to inoculation measured after 3 days by phase contrast microscopy
# Type: functional
# Details: not given
# In short: as §1
row,SMILES,TCID50 [µM]
1,CCCCCOCCCCCCCCCc1cc2cn([C@@H]3CC[C@H](CO)O3)c(=O)nc2o1,>50

# Test system: Measles morbillivirus
# Experiment: Antiviral activity against wild type Measles virus mWTFb infected in simian B95a cells assessed as virus-induced cytopathogenicity incubated for 30 mins prior to inoculation measured after 3 days by phase contrast microscopy
# Type: functional, organism-based
# Details: not given
row,SMILES,inhibition
1,Nc1ccn(C[C@@H](CO)OCP(=O)(O)O)c(=O)n1 [CIDOFOVIR],inactive

# Test system: Measles morbillivirus
# Experiment: Antiviral activity against Measles virus Edmonston infected in african green monkey BSC-1 cells assessed as virus-induced cytopathogenicity incubated for 30 mins prior to inoculation measured after 3 days by phase contrast microscopy
# Type: functional
# Details: not given
# In short: as §1
row,SMILES,TCID50 [µM]
1,CCCCCOCCCCCCCCCc1cc2cn([C@@H]3CC[C@H](CO)O3)c(=O)nc2o1,>50

# Test system: Vaccinia virus
# Experiment: Antiviral activity against Vaccinia virus WR expressing luciferase reporter virus v3 infected in rabbit RK13 cells assessed as inhibition of early stages of VACV replication at 10 uM incubated for 30 mins prior to inoculation measured after 2 hrs by luciferase reporter gene assay relative to control
# Type: functional
# Details: Orthopoxvirus vaccinia, RK-13
row,SMILES,inhibition at 10 µM [%]
1,CCCCCCCCCCCCc1cc2cn([C@@H]3CC[C@H](CO)O3)c(=O)nc2o1,96.4
2,CCCCCCCCCCCCCOCc1cc2cn([C@@H]3CC[C@H](CO)O3)c(=O)nc2o1,43.9
3,CCOCCCCCCCCCc1cc2cn([C@@H]3CC[C@H](CO)O3)c(=O)nc2o1,79.9
4,CC(C)(C)OCCCCCCCCCc1cc2cn([C@@H]3CC[C@H](CO)O3)c(=O)nc2o1,70.7
5,CCCCCCc1cc2cn([C@@H]3CC[C@H](CO)O3)c(=O)nc2o1,70.7
6,CCCCOCCCCCCCCCc1cc2cn([C@@H]3CC[C@H](CO)O3)c(=O)nc2o1,27.5
7,CCCCCCCCCCOCCCCc1cc2cn([C@@H]3CC[C@H](CO)O3)c(=O)nc2o1,26.1
8,CCCCCCOCCCCCCCCc1cc2cn([C@@H]3CC[C@H](CO)O3)c(=O)nc2o1,37.2
9,CCCOCCCCCCCCCc1cc2cn([C@@H]3CC[C@H](CO)O3)c(=O)nc2o1,46.8
10,CCCCCOCCCCCCCCCc1cc2cn([C@@H]3CC[C@H](CO)O3)c(=O)nc2o1,27.7
11,CCCCCCOCCCCCCCCCc1cc2cn([C@@H]3CC[C@H](CO)O3)c(=O)nc2o1,35.7
12,Nc1ccn(C[C@@H](CO)OCP(=O)(O)O)c(=O)n1 [CIDOFOVIR],94.6

# Test system: Human adenovirus 5
# Experiment: Antiviral activity against Adenovirus type 5 ATCC VR-5 infected in human HFFF cells assessed as virus-induced cytopathogenicity incubated for 30 mins prior to inoculation measured after 3 days by phase contrast microscopy
# Type: functional
# Details: not given
# In short: as §1
row,SMILES,TCID50 [µM]
1,CCCCCOCCCCCCCCCc1cc2cn([C@@H]3CC[C@H](CO)O3)c(=O)nc2o1,>50

# Test system: Human alphaherpesvirus 1
# Experiment: Antiviral activity against HSV 1 NCPV 17+ infected in human HFFF cells assessed as virus-induced cytopathogenicity incubated for 30 mins prior to inoculation measured after 3 days by phase contrast microscopy
# Type: functional
# Details: not given
# In short: as §1
row,SMILES,TCID50 [µM]
1,CCCCCOCCCCCCCCCc1cc2cn([C@@H]3CC[C@H](CO)O3)c(=O)nc2o1,>50

# Test system: Human adenovirus 5
# Experiment: Antiviral activity against Adenovirus type 5 ATCC VR-5 infected in african green monkey BSC1 cells assessed as virus-induced cytopathogenicity incubated for 30 mins prior to inoculation measured after 3 days by phase contrast microscopy
# Type: functional, BSC-1
# Details: not given
# In short: as §1
row,SMILES,TCID50 [µM]
1,CCCCCOCCCCCCCCCc1cc2cn([C@@H]3CC[C@H](CO)O3)c(=O)nc2o1,>50

# Test system: BSC-1
# Experiment: Cytotoxicity against african green monkey BSC1 cells infected with Vaccinia virus-WR after 4 days
# Type: cell-based
# Details: chlorocebus aethiops, bsc-1, 96 h
row,SMILES,Activity
1,CCCCCCCCCCCCCOCc1cc2cn([C@@H]3CC[C@H](CO)O3)c(=O)nc2o1,Non-toxic
2,CCOCCCCCCCCCc1cc2cn([C@@H]3CC[C@H](CO)O3)c(=O)nc2o1,Non-toxic
3,CCCCOCCCCCCCCCc1cc2cn([C@@H]3CC[C@H](CO)O3)c(=O)nc2o1,Non-toxic
4,CCCCCCCCCCOCCCCc1cc2cn([C@@H]3CC[C@H](CO)O3)c(=O)nc2o1,Non-toxic
5,CCCCCCOCCCCCCCCc1cc2cn([C@@H]3CC[C@H](CO)O3)c(=O)nc2o1,Non-toxic
6,CCCOCCCCCCCCCc1cc2cn([C@@H]3CC[C@H](CO)O3)c(=O)nc2o1,Non-toxic
7,CCCCCOCCCCCCCCCc1cc2cn([C@@H]3CC[C@H](CO)O3)c(=O)nc2o1,Non-toxic
8,CCCCCCOCCCCCCCCCc1cc2cn([C@@H]3CC[C@H](CO)O3)c(=O)nc2o1,Non-toxic
